Laboratory results from ChEMBL document CHEMBL1125019 (J Med Chem, 1990).

Columns and labels:
D(1A) dopamine receptor = D(1A) dopamine receptor (Rattus norvegicus, UniProt P18901); assay: Binding affinity against Dopamine receptor D1 from rat brain corpus striatum membrane
Method in brief: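 Four to six concentrations of each test agent. IC50 ± SEM obtained by computer-assisted curve fitting; Ki derived from IC50 using the Kd and ligand concentration.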

D(2) dopamine receptor = D(2) dopamine receptor (Rattus norvegicus, UniProt P61169); assay: Binding affinity against Dopamine receptor D2 from rat brain corpus striatum membrane
Chain of D(2) dopamine receptor (P61169 whole entry): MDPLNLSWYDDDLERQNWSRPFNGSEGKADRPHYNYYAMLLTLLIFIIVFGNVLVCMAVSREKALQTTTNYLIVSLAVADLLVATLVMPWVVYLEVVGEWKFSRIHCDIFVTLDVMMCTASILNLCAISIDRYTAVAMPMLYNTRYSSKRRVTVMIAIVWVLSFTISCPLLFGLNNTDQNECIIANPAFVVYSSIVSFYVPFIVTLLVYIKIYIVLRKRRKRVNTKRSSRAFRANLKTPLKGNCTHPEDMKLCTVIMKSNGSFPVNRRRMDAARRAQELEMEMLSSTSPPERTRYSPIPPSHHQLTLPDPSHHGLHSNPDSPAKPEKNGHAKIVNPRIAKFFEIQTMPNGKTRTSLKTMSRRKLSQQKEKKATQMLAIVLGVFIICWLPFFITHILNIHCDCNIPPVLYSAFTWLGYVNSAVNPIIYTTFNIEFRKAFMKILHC

Chain of D(1A) dopamine receptor (P18901 whole entry): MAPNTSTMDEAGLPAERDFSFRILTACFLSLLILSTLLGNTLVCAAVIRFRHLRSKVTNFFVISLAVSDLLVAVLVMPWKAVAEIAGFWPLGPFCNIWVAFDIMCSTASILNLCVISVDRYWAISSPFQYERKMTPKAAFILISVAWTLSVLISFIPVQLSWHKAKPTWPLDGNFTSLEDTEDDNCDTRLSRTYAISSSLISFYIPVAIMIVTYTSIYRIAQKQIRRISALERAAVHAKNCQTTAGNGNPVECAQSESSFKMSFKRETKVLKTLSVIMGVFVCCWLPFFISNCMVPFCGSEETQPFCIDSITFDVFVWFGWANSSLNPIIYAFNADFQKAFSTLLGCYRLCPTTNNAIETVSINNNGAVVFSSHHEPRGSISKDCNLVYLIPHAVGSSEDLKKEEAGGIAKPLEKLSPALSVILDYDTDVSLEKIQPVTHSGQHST

`CCCN1CCc2cc(F)cc3c2[C@H]1Cc1ccc(O)c(O)c1-3` was tested, and the IC50 (D(1A) dopamine receptor) was 1300 nM and the IC50 (D(2) dopamine receptor) was 0.071 nM.
With `CCCN1CCc2cc(F)cc3c2[C@H]1Cc1ccc2c(c1-3)OCO2` the IC50 (D(1A) dopamine receptor) was 3100 nM and the IC50 (D(2) dopamine receptor) was 97.6 nM.
`CCCN1CCc2cc(N)cc3c2[C@H]1Cc1ccc(O)c(O)c1-3` showed an IC50 (D(1A) dopamine receptor) greater than 10000 nM and an IC50 (D(2) dopamine receptor) of 5.5 nM.
With `CCCN1CCc2cc(N)cc3c2[C@H]1Cc1ccc2c(c1-3)OCO2` the IC50 (D(1A) dopamine receptor) was greater than 10000 nM and the IC50 (D(2) dopamine receptor) was 704 nM.
In the case of `CCCN1CCc2cc(O)cc3c2[C@H]1Cc1ccc(O)c(O)c1-3`, the IC50 (D(1A) dopamine receptor) is reported as 1720 nM and the IC50 (D(2) dopamine receptor) is reported as 0.32 nM.
For `CCCN1CCc2cc(Br)cc3c2[C@H]1Cc1ccc(O)c(O)c1-3`, the IC50 (D(1A) dopamine receptor) was 970 nM and the IC50 (D(2) dopamine receptor) was 0.89 nM.
Work on `CCCN1CCc2cc(OC)cc3c2[C@H]1Cc1ccc(O)c(O)c1-3` yielded an IC50 (D(1A) dopamine receptor) of 3340 nM and an IC50 (D(2) dopamine receptor) of 1.02 nM.
